Laboratory results taken from ChEMBL document CHEMBL1764979, “Nucleoside transport inhibitors: structure-activity relationships for pyrimido[5,4-d]pyrimidine derivatives that potentiate pemetrexed cytotoxicity in the presence of α1-acid glycoprotein” (J Med Chem, 2011).
Active and inactive are the calls of the source. The calls are words filed in the database; no cut-off is given here.

How the values were obtained:
[1] = Aqueous solubility of the compound; format: physicochemical; conditions: buffer
[2] = Chemical stability of the compound; format: physicochemical
COR-L23 [3] = assay: Potentiation of pemetrexed-induced growth inhibitory activity in human COR-L23 cells at 1 uM by SRB assay in presence of thymidine and hypoxanthine; format: functional; set-up: scale not given: the % may be the effect or the level left
Summary of the method: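 COR-L23 cells in RPMI 1640 with 10% FCS were seeded at 1 × 10^3/well and allowed to attach overnight. They were then given pemetrexed 200 nM, ± TdR 1 μM and HPX 10 μM (1% DMSO), ± inhibitor 1 μM, for three doublings, then fixed and read by SRB. % reversal = (growth arrest with pemetrexed + TdR/HPX + inhibitor)/(growth arrest with pemetrexed alone) × 100. Three independent experiments.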

COR-L23 [4] = assay: Inhibition of ENT-mediated [3H]thymidine incorporation in human COR-L23 cells at 0.1 uM by liquid scintillation counting; format: cell-based
Summary of the method: (§1)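 Log-phase COR-L23 cells were seeded at 2 × 10^4/well, left overnight, PBS-washed and given serum-free medium with inhibitor. 3H-TdR was added (final 100 nM, 6.2 GBq/mmol) for 2 h at 37 °C. Cells were washed in ice-cold PBS, lysed in 0.5 M NaOH for 30 min, harvested onto glass-fibre filters with TCA/water/MeOH rinses, and scintillation counted. Mean ± SD of three independent experiments.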

COR-L23 [5] = assay: Inhibition of ENT-mediated [3H]thymidine incorporation in human COR-L23 cells at 1 uM by liquid scintillation counting; format: cell-based; summary of the method: as §1
[6] = Inhibition of ENT-mediated [3H]thymidine incorporation in human COR-L23 cells by liquid scintillation counting; format: cell-based; conditions: COR-L23, 2 h; summary of the method: as §1
L1210 [7] = assay: Inhibition of ENT-mediated [3H]thymidine incorporation in mouse L1210 cells at 1 uM by liquid scintillation counting; format: cell-based; conditions: in the assay text read “transport” for “incorporation”
Summary of the method: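 3H-TdR transport into murine L1210 leukaemia cells with inhibitor at 1.0 μM, tested with and without AGP (5 mg/mL). Mean and SD of three independent experiments.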

L1210 [8] = conditions: Mus musculus, at 1 µM

## CCOC(=O)[C@H](C)NC(=O)OC(C)CNc1nc(NCc2ccc(OC)c(OC)c2)c2nc(NCC(C)OC(=O)N[C@@H](C)C(=O)OCC)nc(NCc3ccc(OC)c(OC)c3)c2n1 (some centres undefined)
[1]
  solubility: Insoluble
[2]
  Stability: Unstable

## COc1ccc(CNc2nc(NCC(C)OC(=O)Nc3ccccc3)nc3c(NCc4ccc(OCCN5CCOCC5)c(OC)c4)nc(NCC(C)O)nc23)cc1OC (centres undefined)
COR-L23 [3]
  Activity: >100%
COR-L23 [4]
  inhibition: 80%
COR-L23 [5]
  inhibition: 97%
[6]
  IC50: 22 nM

## COc1ccc(CNc2nc(NCC(C)OC(=O)Nc3ccc(C(F)(F)F)cc3)nc3c(NCc4ccc(OC)c(OC)c4)nc(NCC(C)O)nc23)cc1OC (centres undefined)
L1210 [7]
  inhibition: Active
COR-L23 [3]
  Activity: >100%
L1210 [8]
  inhibition: Active
COR-L23 [4]
  inhibition: 75%
COR-L23 [5]
  inhibition: 93%
[6]
  IC50: 67 nM
[2]
  Stability: Stable

## COc1ccc(CNc2nc(NCC(C)OC(=O)Nc3ccccc3)nc3c(NCc4ccc(OC)c(OC)c4)nc(NCC(C)OC(=O)CCC(=O)O)nc23)cc1OC (centres undefined)
COR-L23 [3]
  Activity: >100%
COR-L23 [4]
  inhibition: 75%
COR-L23 [5]
  inhibition: 94%
[6]
  IC50: 7 nM
[2]
  Stability: Unstable

## COc1ccc(CNc2nc(NCC(C)OC(=O)Nc3ccccc3)nc3c(NCc4ccc(OC)c(OC)c4)nc(NCC(C)O)nc23)cc1OC (centres undefined)
L1210 [7]
  inhibition: Active
COR-L23 [3]
  Activity: >100%
L1210 [8]
  inhibition: Active
COR-L23 [4]
  inhibition: 81%
COR-L23 [5]
  inhibition: 97%
[6]
  IC50: 8 nM
[2]
  Stability: Stable

## COc1ccc(CNc2nc(NCC(C)OC(=O)CCC(=O)O)nc3c(NCc4ccc(OC)c(OC)c4)nc(NCC(C)O)nc23)cc1OC (centres undefined)
L1210 [8]
  inhibition: Active

## COc1ccc(NC(=O)OC(C)CNc2nc(NCc3ccc(OC)c(OC)c3)c3nc(NCC(C)OC(=O)Nc4ccc(OC)cc4)nc(NCc4ccc(OC)c(OC)c4)c3n2)cc1 (centres undefined)
[2]
  Stability: Stable

## COc1ccc(CNc2nc(NCC(C)OC(=O)Nc3ccccc3)nc3c(NCc4ccc(OC)c(OC)c4)nc(NCC(O)CO)nc23)cc1OC (centres undefined)
COR-L23 [3]
  Activity: >100%
COR-L23 [4]
  inhibition: 69%
COR-L23 [5]
  inhibition: 91%
[6]
  IC50: 10 nM

## COc1ccc(CNc2nc(NCC(C)OC(=O)[C@@H](NC(=O)OC(C)(C)C)C(C)C)nc3c(NCc4ccc(OC)c(OC)c4)nc(NCC(C)OC(=O)[C@@H](NC(=O)OC(C)(C)C)C(C)C)nc23)cc1OC (some centres undefined)
L1210 [8]
  inhibition: inactive

## CCOC(=O)[C@H](Cc1ccccc1)NC(=O)OC(C)CNc1nc(NCc2ccc(OC)c(OC)c2)c2nc(NCC(C)O)nc(NCc3ccc(OC)c(OC)c3)c2n1 (some centres undefined)
[2]
  Stability: Unstable

## CCOC(=O)CNC(=O)OC(C)CNc1nc(NCc2ccc(OC)c(OC)c2)c2nc(NCC(C)O)nc(NCc3ccc(OC)c(OC)c3)c2n1 (centres undefined)
L1210 [7]
  inhibition: > 90%
L1210 [8]
  inhibition: Active
COR-L23 [4]
  inhibition: 85%
COR-L23 [5]
  inhibition: 94%
[6]
  IC50: 59 nM
[2]
  Stability: Unstable

## COc1ccc(CNc2nc(NCC(C)OC(=O)[C@@H](N)C(C)C)nc3c(NCc4ccc(OC)c(OC)c4)nc(NCC(C)OC(=O)Nc4ccccc4)nc23)cc1OC (some centres undefined)
COR-L23 [3]
  Activity: >100%
COR-L23 [4]
  inhibition: 68%
COR-L23 [5]
  inhibition: 92%
[6]
  IC50: 44 nM

## C=CCOc1ccc(CNc2nc(NCC(C)O)nc3c(NCc4ccc(OC)c(OC)c4)nc(NCC(C)O)nc23)cc1OC (centres undefined)
COR-L23 [4]
  inhibition: 81%
COR-L23 [5]
  inhibition: 96%
[6]
  IC50: 14 nM

## COC(=O)[C@@H](NC(=O)OC(C)CNc1nc(NCc2ccc(OC)c(OC)c2)c2nc(NCC(C)O)nc(NCc3ccc(OC)c(OC)c3)c2n1)C(C)C (some centres undefined)
COR-L23 [4]
  inhibition: 79%
COR-L23 [5]
  inhibition: 95%
[6]
  IC50: 7 nM
[2]
  Stability: Unstable

## CCOC(=O)[C@H](C)NC(=O)OC(C)CNc1nc(NCc2ccc(OC)c(OC)c2)c2nc(NCC(C)O)nc(NCc3ccc(OC)c(OC)c3)c2n1 (some centres undefined)
COR-L23 [4]
  inhibition: 39%
COR-L23 [5]
  inhibition: 68%
[6]
  IC50: 435 nM
[2]
  Stability: Unstable

## COc1ccc(CNc2nc(NCC(C)OC(=O)Nc3ccccc3)nc3c(NCc4ccc(OC)c(OC)c4)nc(NCC(C)OC(=O)Nc4ccccc4)nc23)cc1OC (centres undefined)
[2]
  Stability: Stable

## COc1ccc(CNc2nc(NCC(C)OC(=O)[C@@H](N)C(C)C)nc3c(NCc4ccc(OC)c(OC)c4)nc(NCC(C)O)nc23)cc1OC.Cl (some centres undefined)
COR-L23 [3]
  Activity: >100%
COR-L23 [4]
  inhibition: 64%
COR-L23 [5]
  inhibition: 89%
[6]
  IC50: 39 nM

## COc1ccc(CNc2nc(NC[C@H](C)O)nc3c(NCc4ccc(OC)c(OC)c4)nc(NC[C@H](C)O)nc23)cc1OC
COR-L23 [4]
  inhibition: 68%
COR-L23 [5]
  inhibition: 93%
[6]
  IC50: 31 nM

## COc1ccc(CNc2nc(NCC(C)OC(=O)Nc3ccc(C(F)(F)F)cc3)nc3c(NCc4ccc(OC)c(OC)c4)nc(NCC(C)OC(=O)Nc4ccc(C(F)(F)F)cc4)nc23)cc1OC (centres undefined)
L1210 [7]
  inhibition: inactive
[2]
  Stability: Stable

## COc1ccc(CNc2nc(NCC(C)OC(=O)[C@@H](N)C(C)C)nc3c(NCc4ccc(OC)c(OC)c4)nc(NCC(C)OC(=O)[C@@H](N)C(C)C)nc23)cc1OC.Cl.Cl (some centres undefined)
COR-L23 [3]
  Activity: >100%
L1210 [8]
  inhibition: Active
COR-L23 [4]
  inhibition: 59%
COR-L23 [5]
  inhibition: 87%
[6]
  IC50: 70 nM

## COc1ccc(CNc2nc(NCC(C)OC(=O)Nc3ccc([N+](=O)[O-])cc3)nc3c(NCc4ccc(OC)c(OC)c4)nc(NCC(C)O)nc23)cc1OC (centres undefined)
L1210 [7]
  inhibition: Active
COR-L23 [3]
  Activity: >100%
L1210 [8]
  inhibition: Active
COR-L23 [4]
  inhibition: 84%
COR-L23 [5]
  inhibition: 96%
[6]
  IC50: 60 nM
[2]
  Stability: Stable

## COc1ccc(CNc2nc(NCC(C)O)nc3c(NCc4ccc(OC)c(OC)c4)nc(NCC(C)O)nc23)cc1OC (centres undefined)
L1210 [7]
  inhibition: > 90%
COR-L23 [3]
  Activity: >100%
L1210 [8]
  inhibition: Active
COR-L23 [4]
  inhibition: 66%
COR-L23 [5]
  inhibition: 90%
[6]
  IC50: 26 nM
[2]
  Stability: Stable

## COc1ccc(CNc2nc(NCC(C)OC(=O)CCC(=O)O)nc3c(NCc4ccc(OC)c(OC)c4)nc(NCC(C)OC(=O)CCC(=O)O)nc23)cc1OC (centres undefined)
L1210 [8]
  inhibition: inactive

## COc1ccc(NC(=O)OC(C)CNc2nc(NCc3ccc(OC)c(OC)c3)c3nc(NCC(C)O)nc(NCc4ccc(OC)c(OC)c4)c3n2)cc1 (centres undefined)
COR-L23 [3]
  Activity: >100%
COR-L23 [4]
  inhibition: 84%
COR-L23 [5]
  inhibition: 98%
[6]
  IC50: 4 nM
[2]
  Stability: Stable

## CCOC(=O)[C@H](Cc1ccccc1)NC(=O)OC(C)CNc1nc(NCc2ccc(OC)c(OC)c2)c2nc(NCC(C)OC(=O)N[C@@H](Cc3ccccc3)C(=O)OCC)nc(NCc3ccc(OC)c(OC)c3)c2n1 (some centres undefined)
[1]
  solubility: Insoluble
[2]
  Stability: Unstable

## OCCN(CCO)c1nc(N2CCCCC2)c2nc(N(CCO)CCO)nc(N3CCCCC3)c2n1 [DIPYRIDAMOLE]
COR-L23 [3]
  Activity: >100%
COR-L23 [4]
  inhibition: 78%
COR-L23 [5]
  inhibition: 96%
[6]
  IC50: 15 nM

## COc1ccc(CNc2nc(NCC(C)OC(=O)Nc3ccc([N+](=O)[O-])cc3)nc3c(NCc4ccc(OC)c(OC)c4)nc(NCC(C)OC(=O)Nc4ccc([N+](=O)[O-])cc4)nc23)cc1OC (centres undefined)
L1210 [7]
  inhibition: inactive
[2]
  Stability: Stable

## COc1ccc(CNc2nc(NCC(C)OC(=O)[C@@H](NC(=O)OC(C)(C)C)C(C)C)nc3c(NCc4ccc(OC)c(OC)c4)nc(NCC(C)O)nc23)cc1OC (some centres undefined)
L1210 [8]
  inhibition: inactive

## COc1ccc(CNc2nc(NCC(C)OP(=O)(O)O)nc3c(NCc4ccc(OC)c(OC)c4)nc(NCC(C)OC(=O)Nc4ccccc4)nc23)cc1OC (centres undefined)
COR-L23 [4]
  inhibition: 53%
COR-L23 [5]
  inhibition: 75%
[6]
  IC50: 218 nM
[2]
  Stability: Unstable

## CCOC(=O)CNC(=O)OC(C)CNc1nc(NCc2ccc(OC)c(OC)c2)c2nc(NCC(C)OC(=O)NCC(=O)OCC)nc(NCc3ccc(OC)c(OC)c3)c2n1 (centres undefined)
L1210 [7]
  inhibition: > 90%
[2]
  Stability: Unstable
